Measured values: ChEMBL document CHEMBL5150073, “Photocaged DNA-Binding Photosensitizer Enables Photocontrol of Nuclear Entry for Dual-Targeted Photodynamic Therapy” (J Med Chem, 2022)
pKd: −log10 of the molar value. One block for each compound: values may come before it. Active and inactive are the calls of the source. The calls are words filed in the database; no cut-off is given here.

Assays:
[1] = Drug localization in nucleus of human MCF7 cells assessed as increase in cyan fluorescence of 3-bromo-2-(4-carbamimidoylphenyl)-1H-indole-6-carboxamidine excitation at 3 uM incubated for 1 hr in dark by DAPI filter based analysis; format: ADME, subcellular; conditions: mcf7, 1 h
[2] = tested on: Calf thymus DNA; assay: Binding affinity to calf thymus DNA assessed as fold change in fluorescence quenching of 3-bromo-2-(4-carbamimidoylphenyl)-1H-indole-6-carboxamidine; format: nucleic-acid assay; conditions: Bos taurus
[3] = tested on: Calf thymus DNA; assay: Binding affinity to calf thymus DNA assessed as dissociation constant by fluorescence based analysis; format: nucleic-acid assay, Bos taurus
Procedure, shortened: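 Fluorescence titration: compound at 20 μM in PBS pH 7.4, calf thymus DNA added in 10 μM steps until emission plateaued (~60 μM). Excitation 345 nm, emission 350–650 nm. KD obtained by fitting a one-site total saturation binding model (nonspecific binding proportional to ligand). Triplicate independent samples.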

[4] = tested on: MCF7; assay: Photorelease activity in human MCF7 cells assessed as 3-bromo-2-(4-carbamimidoylphenyl)-1H-indole-6-carboxamidine release by measuring bright cyan fluorescence in nucleus at 3 uM incubated for 1 hr followed by illumination with 1.6 J/cm^2 for 10 mins by DAPI filter based analysis; format: ADME, cell-based; conditions: mcf7, 1.167 h, time 70 min
Procedure, shortened: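 MCF7 cells given compound (3 μM) for 1 h, washed once with PBS, imaged. DAPI filter set (ex 350–405, em 415–470 nm) used for Br-DAPI cyan signal; EGFP filter set (ex 450–495, em 500–550 nm) used for WinterGreen green signal. Cells imaged dark, then after 480 nm illumination (10 min, 1.6 J cm⁻²).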

[5] = Aqueous stability of the compound in PBS at pH 7.4 assessed as hydrolysis of carbamate to release 3-bromo-2-(4-carbamimidoylphenyl)-1H-indole-6-carboxamidine at 0.8 uM incubated for 3 hrs by fluorescence based analysis; format: physicochemical; conditions: buffer, pH 7.4, 3 h
[6] = (§1) Stability of compound in human MCF7 cells assessed as esterase-mediated 3-bromo-2-(4-carbamimidoylphenyl)-1H-indole-6-carboxamidine release by measuring cyan fluorescence at 2 uM incubated for 1 hr followed by compound washout and further incubated for 1 hr on heated microscopic stage by DAPI filter based fluorescence analysis; format: ADME, cell-based; conditions: mcf7, 1 h
Procedure, shortened: (§2)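 Cells incubated with compound (2 μM) for 1 h, washed once with PBS, then kept a further 1 h in the dark on a heated microscope stage. Nuclear cyan fluorescence imaged with the DAPI filter set at 0 h and 2 h time points.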

[7] = as §1, with “A549” for “MCF7”; format: ADME, cell-based; conditions: a549, 1 h; procedure, shortened: as §2
[8] = as §1, with “HeLa” for “MCF7”; format: ADME, cell-based; procedure, shortened: as §2
[9] = Induction of ROS production in PBS at pH 7.4 at 1 uM irradiated with 480 nm 2.3 J/cm^2 light for 15 mins with 2-photon irradiation by DCFH2-DA probe based analysis; format: functional
[10] = tested on: MCF7; assay: Induction of ROS production in human MCF7 cells at 2 uM incubated for 1 hr in dark followed by irradiation with 480 nm 2.3 J/cm^2 light for 15 mins with 8 J/cm^2 UV irradiation for 5 mins by DCFH2-DA probe based analysis; format: functional, cell-based; conditions: time 80.0 min
Procedure, shortened: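 MCF7 cells incubated with compound (2 μM) 1 h in the dark, washed, loaded with 10 μM DCFH2DA for 30 min, washed. DCF green fluorescence imaged after 480 nm illumination (15 min, 2.3 J cm⁻²), then after added 365 nm UV (5 min, 8.0 J cm⁻²). Mean fluorescence intensity quantified.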

[11] = tested on: MCF7; assay: Photocytotoxicity against human MCF7 cells assessed as reduction in cell viability incubated for 1 hr under dark condition followed by washout and measured after 24 hrs by MTT assay; format: functional
Procedure, shortened: (§3)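 Cells (MCF7, A549, HeLa) incubated 1 h with compound (BB probes 0–32 μM, Br-DAPI 0–64 μM) and washed once. Light arms: 480 nm (15 min, 2.3 J cm⁻²) with or without UV (5 min, 8.0 J cm⁻²), or UV only; dark controls unilluminated. Cells kept overnight in growth medium, then MTT read 24 h post-treatment. CC50 taken relative to untreated cells. n = 3.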

[12] = tested on: MCF7; assay: Photocytotoxicity against human MCF7 cells assessed as reduction in cell viability incubated for 1 hr followed by washout and irradiation with 480 nm 2.3 J/cm^2 light for 15 mins and measured after 24 hrs by MTT assay; format: functional; conditions: MCF7, light or radiation study; procedure, shortened: as §3
[13] = tested on: MCF7; assay: Photocytotoxicity against human MCF7 cells assessed as reduction in cell viability incubated for 1 hr followed by washout and irradiation with 480 nm 2.3 J/cm^2 light for 15 mins with 8 J/cm^2 UV irradiation for 5 mins and measured after 24 hrs by MTT assay; format: functional; conditions: MCF7, light or radiation study; procedure, shortened: as §3
[14] = Photorelease ability in PBS at pH 7.4 assessed as 3-bromo-2-(4-carbamimidoylphenyl)-1H-indole-6-carboxamidine release by measuring change in emission spectra at 1 uM incubated in presence of CT-DNA and irradiated with 3.1 J/cm^2 mercury lamp light for 20 mins; format: functional
[15] = Photorelease activity in PBS at pH 7.4 assessed as 3-bromo-2-(4-carbamimidoylphenyl)-1H-indole-6-carboxamidine release by measuring increase in fluorescence intensity at 50 uM in presence of CT-DNA incubated for 3 hrs under dark condition by RP-HPLC analysis; format: functional
Procedure, shortened: (§4)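 Samples at 50 μM in PBS pH 7.4 were either kept 3 h at 37 °C in the dark or illuminated 20 min at 480 nm (450–495 nm filter, 3.1 J cm⁻²). Analysed by RP-HPLC on a C18 analytical column with absorbance at 345 nm; retention times recorded. n = 2 independent samples.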

[16] = Photorelease activity in PBS at pH 7.4 assessed as 3-bromo-2-(4-carbamimidoylphenyl)-1H-indole-6-carboxamidine release by measuring time at when peak observed at 50 uM in presence of CT-DNA illuminated with 3.1 J/cm^2 480 nm illumination for 20 mins by RP-HPLC analysis; format: functional; procedure, shortened: as §4
[17] = Photorelease activity in PBS at pH 7.4 assessed as wintergreen release at 50 uM in presence of CT-DNA illuminated with 3.1 J/cm^2 480 nm illumination for 20 mins by RP-HPLC analysis; format: functional; procedure, shortened: as §4
[18] = Drug localization in nucleus of human MCF7 cells assessed as increase in cyan fluorescence at 3 uM incubated for 1 hr by DAPI filter based analysis; format: ADME, subcellular; conditions: mcf7, 1 h
[19] = tested on: MCF7; assay: Induction of DNA damage in human MCF7 cells assessed as double strand breaks by measuring pink foci formation in nucleus at 3 uM incubated for 2 hrs followed by irradiation with 8 J/cm^2 UV irradiation for 5 mins by gammaH2A.X antibody/Alexa 488/DAPI staining based fluorescence analysis; format: functional, cell-based
Procedure, shortened: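 MCF7 cells treated with compound at 3 μM, then illuminated with 480 nm (15 min, 2.3 J cm⁻²) plus UV (5 min, 8.0 J cm⁻²), or with UV alone. Left 2 h, fixed, stained with Alexa 488-tagged γH2AX antibody and DAPI counterstain. Nuclear foci imaged.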

[20] = tested on: MCF7; assay: Photocytotoxicity against human MCF7 cells assessed as reduction in cell viability incubated for 1 hr followed by washout and irradiation with 8 J/cm^2 UV irradiation for 5 mins and measured after 24 hrs by MTT assay; format: functional; conditions: MCF7, light or radiation study; procedure, shortened: as §3
[21] = Drug uptake in human MCF7 cells cultured as […] spheroids assessed as increase in green fluorescence in nuclear background at 10 uM incubated overnight under dark condition by DAPI filter based fluorescence analysis; format: ADME, cell-based; conditions: mcf7, 10 µM
[22] = tested on: MCF7; assay: Photocytotoxicity against human MCF7 cells assessed as reduction in cell viability incubated for 1 hr followed by washout and irradiation with 8 J/cm^2 UV irradiation for 5 mins and measured after 24 hrs by MTT assay

Drug uptake [1]: Active
fold change (FC) [2]: 4
SMILES: COC(=O)/N=C(/N)c1ccc2c(Br)c(-c3ccc(C(=N)N)cc3)[nH]c2c1

Drug metabolism [4]: Metabolite_Detected
Stability [5]: Stable
Stability [6]: Stable
Stability [7]: Stable
Stability [8]: Stable
fold change (FC) [2]: 4
SMILES: CC1=CC(C)=[N+]2C1=C(COC(=O)/N=C(\N)c1ccc(-c3[nH]c4cc(C(=N)N)ccc4c3Br)cc1)c1c(C)cc(C)n1[B-]2(C)C
pKd [3]: 5.00
Activity [9]: Active
Activity [10]: Active
CC50 [11]: > 16 µM
CC50 [12]: 5.8 µM
CC50 [13]: 0.6 µM
Drug metabolism [14]: Metabolite detected
Drug metabolism [15]: Metabolite not detected
TIME [16]: 0.533 h
Drug metabolism [17]: Metabolite not detected

Drug uptake [18]: Active
Drug uptake [21]: Active
SMILES: N=C(N)c1ccc(-c2[nH]c3cc(C(=N)N)ccc3c2Br)cc1
pKd [3]: 4.72
Activity [19]: Active
CC50 [11]: > 64 µM
CC50 [20]: 7.6 µM
Activity [22]: Active
